The values below come from PMC2664388 (Pharmaceutical research, 2008).

The nature of series [1]: Trans-epithelial electrical resistance. Format: in vitro ADME, New Zealand albino rabbits. The settings on record: transport buffers with or without 5% HP-β-CD, 3h.
A short description of series [2]: Corneal permeation, side-bi-side diffusion apparatus. Format: in vitro ADME, New Zealand albino rabbits. The note with it: for Transcorneal permeability: 150μM in DPBS with 5% HP-β-CD, 34°C.
A short description of series [3]: Permeation across sclera/choroid/RPE, Valia-Chein side-bi-side cells. The settings on record: for Permeability across sclera/choroid/RPE: 150μM in DPBS with 5% HP-β-CD, 37°C.
A short description of series [4]: Aqueous solubility, shake flask method. Format: physicochemical. The settings on record: 25°C, 24h.
Series [5] is described as follows: Phase solubility with HP-β-CD. The format is physicochemical.
The nature of series [6]: pH solution stability in buffers. Format: physicochemical. A digest of the protocol:
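Test compound (25 μL of a 1 mg/mL stock) was added to 5 mL of USP buffer pre-equilibrated at 25 or 40°C. Content was measured by RP-HPLC on a C18 column with UV at 284 nm. The mobile phase was 20 mM KH2PO4 (pH 2.5) and acetonitrile at 75:25, run at 1 mL/min.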

A short description of series [7]: Stability in ocular tissue homogenates. The format is in vitro ADME, New Zealand albino rabbits. The note with it: 37°C, after 15h, 1mg/mL protein.
The nature of series [8]: Transscleral permeation, Valia-Chein side-bi-side cells. Format: in vitro ADME, New Zealand albino rabbits. The settings on record: 150μM in DPBS with 5% HP-β-CD, 37°C.
The conditions of series [9]: sonicated 15min, equilibration 4 days; ref 29 Tommasini et al.; cited from earlier work.
For series [10] the following is noted: sonicated 15min, equilibration 4 days; ref 29 Tommasini et al.; cited from earlier work. The source holds these as a separate data set.
The conditions of series [11]: ref 21 Serra et al., cited from earlier work.
For series [12] the following is noted: oral administration, cumulative urinary recovery; ref 14 Ameer et al.; cited from earlier work.

The term pKa denotes the negative logarithm of the acid dissociation constant.

The structures appear in SMILES notation. Like-named read-outs stand apart in the source and are kept apart here. Where only a bound is given, the exact number is not on record here.

Take `CC(O)COC[C@H]1O[C@@H]2O[C@H]3[C@H](O)[C@@H](O)[C@@H](O[C@H]4[C@H](O)[C@@H](O)[C@@H](O[C@H]5[C@H](O)[C@@H](O)[C@@H](O[C@H]6[C@H](O)[C@@H](O)[C@@H](O[C@H]7[C@H](O)[C@@H](O)[C@@H](O[C@H]8[C@H](O)[C@@H](O)[C@@H](O[C@H]1[C@H](O)[C@H]2O)O[C@@H]8COCC(C)O)O[C@@H]7COCC(C)O)O[C@@H]6COCC(C)O)O[C@@H]5COCC(C)O)O[C@@H]4COCC(C)O)O[C@@H]3COCC(C)O` (stereo partly drawn) [HP-β-CD, 2-hydroxypropyl-beta-cyclodextrin]: the TEER of corneas in series [1] turned out to be 5±0.3 KΩcm^2.

With `OCC(O)C(O)C(O)C(O)[14CH2]O` (stereo not drawn) [[^14C]mannitol], in [2] (0.5 μCi/mL, 3h experiment), the “Mean percent cumulative amount transported per hour across the cornea” value came out at 1±0.15 percent per hour. Moreover, in series [3] (0.5 μCi/mL), the “Mean percent cumulative amount transported per hour across the sclera/choroid/RPE” value is recorded as 0.1±0.04 percent per hour.

For the molecule `COc1ccc([C@@H]2CC(=O)c3c(O)cc(O[C@@H]4O[C@H](CO[C@@H]5O[C@@H](C)[C@H](O)[C@@H](O)[C@H]5O)[C@@H](O)[C@H](O)[C@H]4O)cc3O2)cc1O` [hesperidin, hesperetin 7-rutinoside], the “Saturation Solubility” value in [4] (Water (0% HP-β-CD)) turned out to be 4.95 ± 0.99 µg/mL; in series [4] (pH 1.21, 200 mM buffer) it was 4.15 ± 0.34 µg/mL; in series [4] (pH 3.11, 200 mM buffer), 8.44 ± 0.47 µg/mL; in [4] (pH 5.12, 200 mM buffer), 5.96 ± 1.92 µg/mL; in series [4] (pH 7.48, 200 mM buffer), 5.26 ± 0.31 µg/mL; in [4] (pH 9.11, 200 mM buffer) it was 8.93 ± 0.73 µg/mL. The “Fold Increase in solubility” value in series [5] (1 %w/v HP-β-CD) is on record as 9; in series [5] (2.5 %w/v HP-β-CD) it was 18; in series [5] (5 %w/v HP-β-CD) it was 37; in series [5] (7.5 %w/v HP-β-CD), 48; in [5] (10 %w/v HP-β-CD), 55; in [5] (15 %w/v HP-β-CD), 76. In addition, the “Hesperidin Solubility” value turned out to be 42.97 ± 4.28 µg/mL in [5] (1 %w/v HP-β-CD in water, 25°C, 24h); 83.34 ± 6.34 µg/mL in series [5] (2.5 %w/v HP-β-CD in water, 25°C, 24h); 169.90 ± 25.36 µg/mL in [5] (5 %w/v HP-β-CD in water, 25°C, 24h); 219.03 ± 15.62 µg/mL in series [5] (7.5 %w/v HP-β-CD in water, 25°C, 24h); 252.77 ± 8.81 µg/mL in series [5] (10 %w/v HP-β-CD in water, 25°C, 24h); 348.55 ± 5.28 µg/mL in series [5] (15 %w/v HP-β-CD in water, 25°C, 24h). For the same molecule, the “Hesperidin Solubility” value in series [5] (20 %w/v HP-β-CD in water, 25°C, 24h) was 431.97 ± 0.43 µg/mL. Further, the “Binding constant (K) with HP-β-CD, 1:1 complex” value in series [5] (from phase solubility plot, 25°C, 24h) was found to be 625 ± 78 M⁻¹. In series [6] (pH 1.2, 3, 5, 7.4, 25 and 40°C, upto 2 months), the “Stability in aqueous solutions (decrease in hesperidin content)” value is “did not demonstrate any decrease”. In addition, the Degradation rate constant in [6] (pH 9, 25°C) was determined as 0.03 day⁻¹; in [6] (pH 9, 40°C), 0.15 day⁻¹. Moreover, the Half-life in series [6] (pH 9, 25°C) was 23 days; in series [6] (pH 9, 40°C), 4.5 days. Also, the “Hesperetin generation, or decrease in hesperidin concentrations, in the homogenates” value in [7] is listed as “not observed”. The Transcorneal permeability in [2] (apical to basolateral (A-B)) is given as 1.11±0.86×10^−6 cm/s; in [2] (basolateral to apical (B-A)), 1.16±0.05×10^−6 cm/s. The “Permeability across sclera alone” value in series [8] is recorded as 10.2±2.1×10^−6 cm/s. For the same molecule, in series [9], the Intrinsic solubility was 36 µM. For the same molecule, the “Binding constant with HP-β-CD” value in series [10] is 60 M⁻¹. The pKa entry in series [11] (all of the alcoholic hydroxyl groups) is “greater than 11.5”; in series [11] (two phenolic hydroxyl groups), 10±0.2. In addition, the Bioavailability in [12] was less than 25%. In addition, the “Permeability across sclera/choroid/RPE” value is 1.52±0.78×10^−6 cm/s in [3] (RPE to sclera (R-S) direction) and 0.82±0.69×10^−6 cm/s in series [3] (sclera to RPE (S-R) direction).
